Results: ChEMBL document CHEMBL4602716, “Development of Selective Histone Deacetylase 6 (HDAC6) Degraders Recruiting Von Hippel-Lindau (VHL) E3 Ubiquitin Ligase” (ACS Med Chem Lett, 2020)
Activity calls are given as the source filed them. No cut-off for these calls is given here.

What was measured:
Type in all cases: cell-based
[1] = target: T1, von Hippel-Lindau disease tumor suppressor/Protein deacetylase HDAC6 (Homo sapiens, UniProt Q9UBN7+P40337); experiment: Protac activity at VHL/HDAC6 in human MM1S cells assessed as HDAC6 degradation at 100 nM measured after 6 hrs by ELISA
Procedure, shortened: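 Linker-length screen. MM1S cells were treated with degraders at 100 nM for 6 h, and HDAC6 protein level was quantified by in-cell ELISA.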
Target sequence in this assay (P40337 whole entry, looked up): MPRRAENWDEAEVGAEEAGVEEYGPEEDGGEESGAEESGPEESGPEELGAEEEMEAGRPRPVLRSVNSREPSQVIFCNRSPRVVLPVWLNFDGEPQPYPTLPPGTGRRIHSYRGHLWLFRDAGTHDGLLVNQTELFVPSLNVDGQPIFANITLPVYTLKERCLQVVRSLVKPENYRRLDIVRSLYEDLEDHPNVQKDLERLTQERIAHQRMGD
Target sequence in this assay (Q9UBN7 whole entry, looked up): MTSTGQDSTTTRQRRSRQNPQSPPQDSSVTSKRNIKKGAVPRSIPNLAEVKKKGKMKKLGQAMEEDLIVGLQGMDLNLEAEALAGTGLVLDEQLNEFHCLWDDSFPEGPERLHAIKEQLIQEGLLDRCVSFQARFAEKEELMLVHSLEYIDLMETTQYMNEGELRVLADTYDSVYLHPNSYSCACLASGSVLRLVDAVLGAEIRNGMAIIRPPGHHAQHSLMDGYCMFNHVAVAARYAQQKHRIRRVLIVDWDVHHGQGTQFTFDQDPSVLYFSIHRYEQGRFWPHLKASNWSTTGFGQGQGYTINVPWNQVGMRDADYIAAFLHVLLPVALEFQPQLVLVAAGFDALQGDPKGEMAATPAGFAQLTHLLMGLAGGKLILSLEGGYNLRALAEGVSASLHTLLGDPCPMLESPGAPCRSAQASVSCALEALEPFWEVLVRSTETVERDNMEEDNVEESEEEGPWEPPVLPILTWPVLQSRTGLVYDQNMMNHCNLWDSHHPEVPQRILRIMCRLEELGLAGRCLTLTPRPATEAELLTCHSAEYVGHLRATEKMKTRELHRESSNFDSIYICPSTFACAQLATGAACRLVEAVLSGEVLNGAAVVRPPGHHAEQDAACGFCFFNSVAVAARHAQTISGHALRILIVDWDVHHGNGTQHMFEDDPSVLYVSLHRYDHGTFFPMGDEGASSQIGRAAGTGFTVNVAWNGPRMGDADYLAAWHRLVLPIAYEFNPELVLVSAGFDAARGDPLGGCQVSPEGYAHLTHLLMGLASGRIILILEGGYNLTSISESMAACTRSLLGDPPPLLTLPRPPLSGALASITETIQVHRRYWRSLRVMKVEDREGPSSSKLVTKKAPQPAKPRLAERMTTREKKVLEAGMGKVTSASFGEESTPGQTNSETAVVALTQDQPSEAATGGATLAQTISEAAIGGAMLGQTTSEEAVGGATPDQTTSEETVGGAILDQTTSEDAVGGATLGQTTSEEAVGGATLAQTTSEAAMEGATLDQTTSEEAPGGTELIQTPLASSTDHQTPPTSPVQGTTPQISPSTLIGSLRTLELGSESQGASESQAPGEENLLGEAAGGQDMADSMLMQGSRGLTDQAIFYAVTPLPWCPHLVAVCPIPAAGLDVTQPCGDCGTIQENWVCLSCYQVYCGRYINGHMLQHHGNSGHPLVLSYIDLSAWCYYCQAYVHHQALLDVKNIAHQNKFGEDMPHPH

[2] = target: T1, von Hippel-Lindau disease tumor suppressor/Protein deacetylase HDAC6; experiment: Protac activity at VHL/HDAC6 in human MM1S cells assessed as HDAC6 degradation at 100 nM measured after 6 hrs by Western blot analysis
Procedure, shortened: (§1)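 MM1S cells were treated with degraders at 100 nM for 6 h. Lysates were analysed by Western blot for HDAC6 and acetylated tubulin.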
Target sequence in this assay (P40337 whole entry, looked up): as the sequence (P40337 whole entry, looked up) above
Target sequence in this assay (Q9UBN7 whole entry, looked up): as the sequence (Q9UBN7 whole entry, looked up) above

[3] = target: T1, von Hippel-Lindau disease tumor suppressor/Protein deacetylase HDAC6; experiment: Protac activity at VHL/HDAC6 in human MM1S cells assessed as increase in tubulin acetylation at 100 nM measured after 6 hrs by Western blot analysis; procedure, shortened: as §1
Target sequence in this assay (P40337 whole entry, looked up): as the sequence (P40337 whole entry, looked up) above
Target sequence in this assay (Q9UBN7 whole entry, looked up): as the sequence (Q9UBN7 whole entry, looked up) above

[4] = target: T2, Protein cereblon/Protein deacetylase HDAC6 (Homo sapiens, UniProt Q9UBN7+Q96SW2); experiment: Protac activity at CRBN/HDAC6 in human MM1S cells measured after 6 hrs by ELISA
Procedure, shortened: (§2)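 MM1S multiple myeloma cells exposed to degraders for 6 h. HDAC6 protein level was read by in-cell ELISA; dose-response ran from 1 nM to 3 μM. DC50 and Dmax were derived from the dose-response curve.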
Target sequence in this assay (Q9UBN7 whole entry): as the sequence (Q9UBN7 whole entry, looked up) above
Target sequence in this assay (Q96SW2 whole entry): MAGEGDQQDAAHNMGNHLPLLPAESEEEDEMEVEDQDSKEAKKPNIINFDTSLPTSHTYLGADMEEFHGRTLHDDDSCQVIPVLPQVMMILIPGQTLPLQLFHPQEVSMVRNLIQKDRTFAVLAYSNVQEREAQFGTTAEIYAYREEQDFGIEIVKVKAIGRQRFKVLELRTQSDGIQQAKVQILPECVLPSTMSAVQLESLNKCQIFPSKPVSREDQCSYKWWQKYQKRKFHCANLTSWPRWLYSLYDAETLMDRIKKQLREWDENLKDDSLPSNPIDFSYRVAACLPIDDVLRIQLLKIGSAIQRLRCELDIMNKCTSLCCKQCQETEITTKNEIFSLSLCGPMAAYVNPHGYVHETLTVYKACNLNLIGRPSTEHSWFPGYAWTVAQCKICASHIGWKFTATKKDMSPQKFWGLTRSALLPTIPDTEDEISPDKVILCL

[5] = target: T2, Protein cereblon/Protein deacetylase HDAC6; experiment: Protac activity at CRBN/HDAC6 in human MM1S cells measured after 6 hrs by ELISA relative to control; procedure, shortened: as §2
Target sequence in this assay (Q96SW2 whole entry, looked up): as the sequence (Q96SW2 whole entry) above
Target sequence in this assay (Q9UBN7 whole entry, looked up): as the sequence (Q9UBN7 whole entry, looked up) above

[6] = target: T2, Protein cereblon/Protein deacetylase HDAC6; experiment: Protac activity at CRBN/HDAC6 in human MM1S cells assessed as increase in tubulin acetylation at 300 nM to 1 microM after 6 hrs by Western blot analysis
Target sequence in this assay (Q96SW2 whole entry, looked up): as the sequence (Q96SW2 whole entry) above
Target sequence in this assay (Q9UBN7 whole entry, looked up): as the sequence (Q9UBN7 whole entry, looked up) above

[7] = target: T2, Protein cereblon/Protein deacetylase HDAC6; experiment: Protac activity at CRBN/HDAC6 in human MM1S cells assessed as reduction in protein level at 100 nM after 30 mins by Western blot analysis
Target sequence in this assay (Q96SW2 whole entry, looked up): as the sequence (Q96SW2 whole entry) above
Target sequence in this assay (Q9UBN7 whole entry, looked up): as the sequence (Q9UBN7 whole entry, looked up) above

[8] = target: T2, Protein cereblon/Protein deacetylase HDAC6; experiment: Protac activity at CRBN/HDAC6 in human MM1S cells assessed as reduction in protein level at 100 nM after 4 hrs by Western blot analysis
Target sequence in this assay (Q96SW2 whole entry, looked up): as the sequence (Q96SW2 whole entry) above
Target sequence in this assay (Q9UBN7 whole entry, looked up): as the sequence (Q9UBN7 whole entry, looked up) above

[9] = target: T3, Protein cereblon/Protein deacetylase HDAC6 (Mus musculus, UniProt Q9Z2V5+Q8C7D2); experiment: Protac activity at CRBN/HDAC6 in mouse 4935 cells assessed as HDAC6 degradation after 6 hrs by ELISA
T3 sequence (Q9Z2V5 whole entry): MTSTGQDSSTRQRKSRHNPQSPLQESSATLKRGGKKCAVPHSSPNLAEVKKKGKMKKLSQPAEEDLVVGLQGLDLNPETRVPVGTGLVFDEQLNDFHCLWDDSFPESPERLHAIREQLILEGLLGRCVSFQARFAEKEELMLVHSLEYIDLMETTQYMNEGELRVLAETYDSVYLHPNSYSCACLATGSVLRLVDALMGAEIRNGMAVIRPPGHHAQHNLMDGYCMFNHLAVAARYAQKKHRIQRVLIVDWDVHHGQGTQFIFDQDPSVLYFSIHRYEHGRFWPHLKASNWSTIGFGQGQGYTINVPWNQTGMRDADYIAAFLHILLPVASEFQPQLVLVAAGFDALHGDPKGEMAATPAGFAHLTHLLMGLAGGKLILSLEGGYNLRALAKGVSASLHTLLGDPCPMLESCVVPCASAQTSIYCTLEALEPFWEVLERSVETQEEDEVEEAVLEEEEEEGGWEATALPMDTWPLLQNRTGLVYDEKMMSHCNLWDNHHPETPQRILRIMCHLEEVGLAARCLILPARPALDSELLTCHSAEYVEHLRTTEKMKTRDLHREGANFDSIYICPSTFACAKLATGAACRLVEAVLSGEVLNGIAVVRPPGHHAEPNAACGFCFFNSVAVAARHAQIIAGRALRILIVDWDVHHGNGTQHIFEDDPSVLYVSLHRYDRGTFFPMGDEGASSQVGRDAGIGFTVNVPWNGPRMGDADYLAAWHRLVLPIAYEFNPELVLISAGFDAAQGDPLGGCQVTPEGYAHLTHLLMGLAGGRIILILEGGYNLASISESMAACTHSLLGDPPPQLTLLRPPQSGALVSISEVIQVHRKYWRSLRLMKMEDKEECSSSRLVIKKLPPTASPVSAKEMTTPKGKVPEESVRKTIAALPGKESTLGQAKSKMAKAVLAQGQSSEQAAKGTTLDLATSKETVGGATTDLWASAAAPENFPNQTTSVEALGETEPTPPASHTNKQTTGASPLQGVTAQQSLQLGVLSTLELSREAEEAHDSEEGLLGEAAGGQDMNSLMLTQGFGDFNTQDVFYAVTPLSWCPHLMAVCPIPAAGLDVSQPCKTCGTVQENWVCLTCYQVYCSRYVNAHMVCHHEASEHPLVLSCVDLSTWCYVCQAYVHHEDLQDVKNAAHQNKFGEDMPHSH
T3 sequence (Q8C7D2 whole entry): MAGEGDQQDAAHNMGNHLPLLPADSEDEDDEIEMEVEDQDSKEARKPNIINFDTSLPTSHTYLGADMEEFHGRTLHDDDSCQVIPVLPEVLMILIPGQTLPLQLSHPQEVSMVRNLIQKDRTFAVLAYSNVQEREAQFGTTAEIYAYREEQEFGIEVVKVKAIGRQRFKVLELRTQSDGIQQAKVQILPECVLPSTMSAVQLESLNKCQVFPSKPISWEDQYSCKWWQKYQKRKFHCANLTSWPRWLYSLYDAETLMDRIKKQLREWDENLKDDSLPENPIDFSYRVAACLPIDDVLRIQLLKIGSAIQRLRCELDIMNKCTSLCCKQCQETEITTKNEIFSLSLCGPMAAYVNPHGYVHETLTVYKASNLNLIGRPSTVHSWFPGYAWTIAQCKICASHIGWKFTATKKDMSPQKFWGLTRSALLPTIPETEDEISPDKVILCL
Procedure, shortened: (§3)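 Mouse 4935 cells were treated with degrader for 6 h, and HDAC6 level was measured by in-cell ELISA.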

[10] = target: T3, Protein cereblon/Protein deacetylase HDAC6; experiment: Protac activity at CRBN/HDAC6 in mouse 4935 cells assessed as HDAC6 degradation after 6 hrs by Western blot analysis
Procedure, shortened: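 Mouse 4935 cells were treated with degraders for 6 h, then analysed by Western blot for HDAC6 and acetylated tubulin.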

[11] = target: Protein cereblon/Protein deacetylase HDAC6 (Mus musculus) (UniProt Q9Z2V5+Q8C7D2); experiment: Protac activity at CRBN/HDAC6 in mouse 4935 cells assessed as HDAC6 degradation after 6 hrs by relative to control; procedure, shortened: as §3
[12] = target: T1, von Hippel-Lindau disease tumor suppressor/Protein deacetylase HDAC6; experiment: Protac activity at VHL/HDAC6 in human MM1S cells measured after 6 hrs by ELISA; procedure, shortened: as §2
Target sequence in this assay (Q9UBN7 whole entry): as the sequence (Q9UBN7 whole entry, looked up) above
Target sequence in this assay (P40337 whole entry): as the sequence (P40337 whole entry, looked up) above

[13] = target: T1, von Hippel-Lindau disease tumor suppressor/Protein deacetylase HDAC6; experiment: Protac activity at VHL/HDAC6 in human MM1S cells measured after 6 hrs by ELISA relative to control; procedure, shortened: as §2
Target sequence in this assay (P40337 whole entry, looked up): as above
Target sequence in this assay (Q9UBN7 whole entry, looked up): as the sequence (Q9UBN7 whole entry, looked up) above

Row | SMILES | Activity [1] | Activity [2] | further results
1 | CCCCN(Cc1ccc(C(=O)NO)cc1)C(=O)Nc1ccc(OCCCCCCCn2cc(CCCCC(=O)N[C@H](C(=O)N3C[C@H](O)C[C@H]3C(=O)NCc3ccc(-c4scnc4C)cc3)C(C)(C)C)nn2)cc1 | Active |  | 
2 | CCCCN(Cc1ccc(C(=O)NO)cc1)C(=O)Nc1ccc(OCCCCn2cc(CCCCC(=O)N[C@H](C(=O)N3C[C@H](O)C[C@H]3C(=O)NCc3ccc(-c4scnc4C)cc3)C(C)(C)C)nn2)cc1 | Active |  | 
3 | CCCCN(Cc1ccc(C(=O)NO)cc1)C(=O)Nc1ccc(OCCCCCn2cc(CNc3cccc4c3C(=O)N(C3CCC(=O)NC3=O)C4=O)nn2)cc1 (stereo unspecified) |  |  | DC50 [4]: 2.2 nM; Emax [5]: 86%; Activity [6]: Active; Activity [7]: Active; Activity [8]: Active; DC50 [9]: 18 nM; DC50 [10]: 360 nM; Emax [11]: 45%
4 | CCCCN(Cc1ccc(C(=O)NO)cc1)C(=O)Nc1ccc(OCCCCCCCCCCCCn2cc(CCCCC(=O)N[C@H](C(=O)N3C[C@H](O)C[C@H]3C(=O)NCc3ccc(-c4scnc4C)cc3)C(C)(C)C)nn2)cc1 | Active | Active | DC50 [12]: 11 nM; Emax [13]: 89%
5 | CCCCN(Cc1ccc(C(=O)NO)cc1)C(=O)Nc1ccc(OCCCCCCn2cc(CCCCC(=O)N[C@H](C(=O)N3C[C@H](O)C[C@H]3C(=O)NCc3ccc(-c4scnc4C)cc3)C(C)(C)C)nn2)cc1 | Active |  | 
6 | CCCCN(Cc1ccc(C(=O)NO)cc1)C(=O)Nc1ccc(OCCCn2cc(CCCCC(=O)N[C@H](C(=O)N3C[C@H](O)C[C@H]3C(=O)NCc3ccc(-c4scnc4C)cc3)C(C)(C)C)nn2)cc1 | Active |  | 
7 | CCCCN(Cc1ccc(C(=O)NO)cc1)C(=O)Nc1ccc(OCCCCCCCCCn2cc(CCCCC(=O)N[C@H](C(=O)N3C[C@H](O)C[C@H]3C(=O)NCc3ccc(-c4scnc4C)cc3)C(C)(C)C)nn2)cc1 | Active | Active | Activity [3]: Active

The next lines start with results.

Row | Activity [1] | Activity [2] | SMILES | further results
8 | Active | Active | CCCCN(Cc1ccc(C(=O)NO)cc1)C(=O)Nc1ccc(OCCCCCCCCCCn2cc(CCCCC(=O)N[C@H](C(=O)N3C[C@H](O)C[C@H]3C(=O)NCc3ccc(-c4scnc4C)cc3)C(C)(C)C)nn2)cc1 | Activity [3]: Active
9 | Active | Active | CCCCN(Cc1ccc(C(=O)NO)cc1)C(=O)Nc1ccc(OCCCCCCCCn2cc(CCCCC(=O)N[C@H](C(=O)N3C[C@H](O)C[C@H]3C(=O)NCc3ccc(-c4scnc4C)cc3)C(C)(C)C)nn2)cc1 | 
10 | Active |  | CCCCN(Cc1ccc(C(=O)NO)cc1)C(=O)Nc1ccc(OCCCCCn2cc(CCCCC(=O)N[C@H](C(=O)N3C[C@H](O)C[C@H]3C(=O)NCc3ccc(-c4scnc4C)cc3)C(C)(C)C)nn2)cc1 | 
11 | Active |  | CCCCN(Cc1ccc(C(=O)NO)cc1)C(=O)Nc1ccc(OCCn2cc(CCCCC(=O)N[C@H](C(=O)N3C[C@H](O)C[C@H]3C(=O)NCc3ccc(-c4scnc4C)cc3)C(C)(C)C)nn2)cc1 | 
